Assay results of several laboratories.
Protocols differ between the studies behind these lines.
Target: Dual specificity mitogen-activated protein kinase kinase 5 (MAP2K5, Homo sapiens, UniProt Q13163)
Residues used in one study (Q13163 1-448): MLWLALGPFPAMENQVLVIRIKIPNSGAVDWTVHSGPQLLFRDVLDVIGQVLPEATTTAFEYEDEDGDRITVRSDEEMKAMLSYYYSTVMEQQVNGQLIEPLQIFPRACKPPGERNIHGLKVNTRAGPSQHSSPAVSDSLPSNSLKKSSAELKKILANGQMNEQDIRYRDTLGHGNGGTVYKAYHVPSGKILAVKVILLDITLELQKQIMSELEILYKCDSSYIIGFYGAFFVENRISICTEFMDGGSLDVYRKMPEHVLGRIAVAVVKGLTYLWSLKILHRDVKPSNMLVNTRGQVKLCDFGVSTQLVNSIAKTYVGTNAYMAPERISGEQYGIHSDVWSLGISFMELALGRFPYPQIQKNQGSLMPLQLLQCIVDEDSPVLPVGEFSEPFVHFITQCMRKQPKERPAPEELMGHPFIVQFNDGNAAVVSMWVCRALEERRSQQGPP

SMILES	effect on	technique	concentration	remaining binding [%]
C[C@@H]1CCN(c2nccc(-c3cnn4ncccc34)n2)C1	binding	–	1 µM	71
O=C(NCC1CCOCC1)c1n[nH]cc1NC(=O)c1c(F)cccc1F	binding	competition with immobilised ligand	1 µM	68
c1cnn2ncc(-c3ccnc(N4CCC45COC5)n3)c2c1	binding	–	1 µM	30
CNC(=O)[C@@H]1CC[C@@H](n2c(-c3ccc4cnccc4c3)nc3ccc(C(=O)NCc4cccc(C(N)=O)c4)cc32)C1	binding	competition with immobilised ligand	1 µM	53
C[C@@H](c1ccc(-n2cnc3c(N)ncnc32)cc1)N1CCc2nn(C)c(Cc3ccccc3)c2C1=O	binding	competition with immobilised ligand	0.1 µM	40
O=C1NC(c2ccccn2)Sc2ccccc21 (stereo not shown)	cell-free assay	competition with immobilised ligand	1 µM	87
Cc1cnc(Nc2ccc(C(=O)N3CCC(N4CCCC4)CC3)cc2)nc1-c1cc2ccccc2s1	binding	competition with immobilised ligand	1 µM	0.4
FC(F)(F)Oc1cccc(-c2cnc3ccc(-c4ccncc4)nn23)c1	cell-free assay	competition with immobilised ligand	5 µM	35
CCN1CCN(Cc2ccc(C(=O)Nc3ccc(C)c(Oc4ccc5c(c4)CC(=O)N5)c3)cc2C(F)(F)F)CC1	binding	competition with immobilised ligand	1 µM	100
O=C(NCCCN1CCOCC1)c1ccc(Nc2ncc(Cl)c(-c3ccc(Cl)s3)n2)cc1	binding	competition with immobilised ligand	1 µM	6.9
NS(=O)(=O)c1cc(NC(=O)Cc2ccccc2)ccc1Oc1cccc(Cl)c1	cell-free assay	competition with immobilised ligand	1 µM	88
F[C@@H]1CCN(c2nccc(-c3cnn4ncccc34)n2)C1	binding	–	1 µM	100
Nc1ncc2c(n1)-c1c([nH]c3ccc(C#CC4CC4)cc13)CCCC2	binding	competition with immobilised ligand	1 µM	21
Cc1noc([C@H]2C[C@@H](c3ccc(C(F)(F)F)cc3)CN(C(=O)N3CCS(=O)(=O)C3)C2)n1	cell-free assay	competition with immobilised ligand	1 µM	78
CC1CCCN1c1nccc(-c2cnn3ncccc23)n1 (stereo not shown)	binding	–	1 µM	100
COc1ccc2c(O[C@@H]3C[C@H]4C(=O)N[C@]5(C(=O)O)CC5/C=C\CCCCC[C@H](NC(=O)OC5CCCC5)C(=O)N4C3)cc(-c3csc(NC(=O)C(C)C)n3)nc2c1C (stereo partly shown)	cell-free assay	competition with immobilised ligand	1 µM	71
N[C@@H]1CCN(c2nccc(-c3cnn4ncccc34)n2)C1	binding	–	1 µM	97
COc1cnc(Nc2cccc(S(N)(=O)=O)c2)nc1N1CCN(c2ccccc2)CC1	binding	competition with immobilised ligand	1 µM	84
CS(=O)(=O)N1CCCC(NC(=O)[C@H](CCC2CCCCC2)NC(=O)c2ccc(CNc3ncnc4c3nnn4-c3ccccc3)cc2)C1 (stereo partly shown)	cell-free assay	competition with immobilised ligand	0.1 µM	100
O=C(c1ccc(Nc2ncc(Cl)c(-c3cc4ccccc4s3)n2)cc1)N1CCC(N2CCCC2)CC1	binding	competition with immobilised ligand	1 µM	2.9
CC(=O)C1=C(C)N(c2cccc(C(F)(F)F)c2)C(=O)N[C@@H]1c1ccc(C#N)nc1	cell-free assay	competition with immobilised ligand	1 µM	100
CN(c1nccc(-c2cnn3ncccc23)n1)C1CC1	binding	–	1 µM	100
